According to ChEMBL document CHEMBL1146857 (J Med Chem, 2006):
Activity calls are given as the source filed them. The calls are words filed in the database; no cut-off is given here.

What was measured:
HCT-116 [1] = assay: Increase in acetylated alpha-tubulin accumulation in human HCT116 cells after 8 hrs; type: functional, cell-based
Procedure, shortened: (§1)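 HCT116 cells were treated for 8 h in McCoy5A medium with 0.1% DMSO over a range of concentrations. Acetylated α-tubulin and histone H4 were detected by Western blot and quantified, and EC50 values were estimated from the concentration curves.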

Histone deacetylase 4 = Histone deacetylase 4 (Homo sapiens, UniProt P56524); assay: Inhibition of HDAC4
Histone deacetylase 4, sequence (P56524 whole entry): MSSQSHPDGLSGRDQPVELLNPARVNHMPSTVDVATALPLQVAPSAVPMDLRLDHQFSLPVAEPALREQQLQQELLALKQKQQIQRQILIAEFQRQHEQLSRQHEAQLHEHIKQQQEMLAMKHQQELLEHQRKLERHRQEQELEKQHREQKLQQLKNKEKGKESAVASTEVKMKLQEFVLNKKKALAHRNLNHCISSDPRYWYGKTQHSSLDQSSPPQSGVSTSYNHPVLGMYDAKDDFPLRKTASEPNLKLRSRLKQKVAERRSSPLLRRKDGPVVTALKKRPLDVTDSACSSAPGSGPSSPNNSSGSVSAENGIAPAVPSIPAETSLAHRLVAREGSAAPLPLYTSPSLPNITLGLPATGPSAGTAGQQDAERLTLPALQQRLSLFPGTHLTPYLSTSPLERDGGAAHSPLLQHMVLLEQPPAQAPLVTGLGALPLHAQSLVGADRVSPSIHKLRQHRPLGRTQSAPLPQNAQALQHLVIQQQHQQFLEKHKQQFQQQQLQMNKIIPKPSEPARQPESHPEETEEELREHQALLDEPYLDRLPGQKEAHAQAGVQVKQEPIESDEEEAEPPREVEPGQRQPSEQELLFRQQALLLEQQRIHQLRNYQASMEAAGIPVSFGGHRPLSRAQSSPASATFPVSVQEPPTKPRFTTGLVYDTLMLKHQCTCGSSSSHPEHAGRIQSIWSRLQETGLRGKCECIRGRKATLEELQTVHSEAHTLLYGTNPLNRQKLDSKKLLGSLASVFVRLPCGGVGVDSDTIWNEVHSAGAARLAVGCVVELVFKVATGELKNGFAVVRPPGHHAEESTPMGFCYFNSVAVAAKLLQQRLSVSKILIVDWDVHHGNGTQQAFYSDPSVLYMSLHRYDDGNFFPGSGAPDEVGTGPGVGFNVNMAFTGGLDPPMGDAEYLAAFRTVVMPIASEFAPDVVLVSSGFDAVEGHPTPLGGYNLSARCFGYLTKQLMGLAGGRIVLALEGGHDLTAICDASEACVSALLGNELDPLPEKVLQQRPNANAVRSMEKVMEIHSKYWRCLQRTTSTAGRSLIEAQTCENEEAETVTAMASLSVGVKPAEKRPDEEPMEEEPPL

[2] = molecular target: T1, Protein deacetylase HDAC6 (Homo sapiens, UniProt Q9UBN7); assay: Inhibition of HDAC6
T1 sequence (Q9UBN7 whole entry): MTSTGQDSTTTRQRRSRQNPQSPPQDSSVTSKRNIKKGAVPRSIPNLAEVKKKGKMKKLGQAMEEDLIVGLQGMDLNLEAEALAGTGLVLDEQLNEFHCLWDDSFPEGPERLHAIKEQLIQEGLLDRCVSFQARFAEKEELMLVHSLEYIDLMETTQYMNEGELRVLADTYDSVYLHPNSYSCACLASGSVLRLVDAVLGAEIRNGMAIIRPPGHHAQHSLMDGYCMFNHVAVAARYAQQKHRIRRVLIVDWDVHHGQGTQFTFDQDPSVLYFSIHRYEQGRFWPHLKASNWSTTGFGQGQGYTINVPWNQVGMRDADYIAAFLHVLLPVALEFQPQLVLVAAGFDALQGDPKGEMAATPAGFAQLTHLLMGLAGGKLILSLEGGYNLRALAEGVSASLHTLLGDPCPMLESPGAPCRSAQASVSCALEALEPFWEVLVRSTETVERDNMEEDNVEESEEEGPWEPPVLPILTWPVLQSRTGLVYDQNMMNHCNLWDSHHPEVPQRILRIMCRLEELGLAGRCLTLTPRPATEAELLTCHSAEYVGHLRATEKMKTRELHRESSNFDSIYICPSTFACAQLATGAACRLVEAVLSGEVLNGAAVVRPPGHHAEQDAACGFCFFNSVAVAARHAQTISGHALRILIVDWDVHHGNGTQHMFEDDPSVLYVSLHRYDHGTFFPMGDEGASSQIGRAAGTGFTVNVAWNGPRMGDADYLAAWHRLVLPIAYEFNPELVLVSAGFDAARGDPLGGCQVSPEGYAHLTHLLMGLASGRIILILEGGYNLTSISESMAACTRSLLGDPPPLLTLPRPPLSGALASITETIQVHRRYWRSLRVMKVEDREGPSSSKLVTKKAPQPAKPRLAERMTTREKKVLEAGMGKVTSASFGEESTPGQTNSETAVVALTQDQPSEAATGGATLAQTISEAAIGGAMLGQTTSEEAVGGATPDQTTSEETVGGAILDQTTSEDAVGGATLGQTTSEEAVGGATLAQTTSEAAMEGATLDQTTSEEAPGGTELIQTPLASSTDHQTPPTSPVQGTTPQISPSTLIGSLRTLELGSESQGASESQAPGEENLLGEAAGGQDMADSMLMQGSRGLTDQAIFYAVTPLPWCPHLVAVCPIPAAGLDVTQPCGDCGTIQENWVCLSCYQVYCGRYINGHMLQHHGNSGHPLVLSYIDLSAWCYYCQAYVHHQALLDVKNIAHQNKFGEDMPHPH

Homo sapiens [3] = species on record: Homo sapiens; assay: Selectivity for HDAC6 over HDAC1
Homo sapiens [4] = species on record: Homo sapiens; assay: Selectivity for HDAC6 over HDAC4
Histone deacetylase 1 = Histone deacetylase 1 (Homo sapiens, UniProt Q13547); assay: Inhibition of HDAC1
Histone deacetylase 1, sequence (Q13547 whole entry): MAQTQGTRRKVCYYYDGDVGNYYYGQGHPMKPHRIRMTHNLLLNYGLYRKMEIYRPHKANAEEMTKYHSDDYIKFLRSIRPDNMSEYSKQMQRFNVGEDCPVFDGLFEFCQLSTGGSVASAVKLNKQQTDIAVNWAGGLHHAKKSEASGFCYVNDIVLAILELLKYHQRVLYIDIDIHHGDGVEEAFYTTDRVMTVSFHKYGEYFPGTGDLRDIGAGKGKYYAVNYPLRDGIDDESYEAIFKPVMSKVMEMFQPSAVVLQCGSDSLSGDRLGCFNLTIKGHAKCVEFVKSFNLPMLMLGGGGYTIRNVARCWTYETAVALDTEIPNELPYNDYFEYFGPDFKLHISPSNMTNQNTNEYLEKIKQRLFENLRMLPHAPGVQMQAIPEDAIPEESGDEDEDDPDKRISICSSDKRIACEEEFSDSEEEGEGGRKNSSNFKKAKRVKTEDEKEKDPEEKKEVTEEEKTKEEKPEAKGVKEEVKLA

HCT-116 [5] = assay: Increase in acetylated histone H4 accumulation in human HCT116 cells after 8 hrs; type: functional, cell-based; procedure, shortened: as §1

Row | IC50 (Histone deacetylase 4) | IC50 [2] | Selectivity ratio (Homo sapiens [3]) | Selectivity ratio (Homo sapiens [4]) | IC50 (Histone deacetylase 1) | SMILES | Activity (HCT-116 [1]) | further results
1 | – | – | – | – | – | CC(C)C(=O)SCCCCC[C@H](NC(=O)OC(C)(C)C)C(=O)NC1CCCCCC1 | Dose-dependent effect | –
2 | 1030 nM | 29 nM | 42 | 36 | 1210 nM | CC(C)(C)OC(=O)N[C@@H](CCCCCS)C(=O)NC1CCCC1 | – | –
3 | 1140 nM | 36 nM | 35 | 32 | 1270 nM | CC(C)(C)OC(=O)N[C@@H](CCCCCS)C(=O)NC1CCCCC1 | – | –
4 | – | – | – | – | – | CC(C)C(=O)SCCCCCCC(=O)Nc1cccc(-c2ccccc2)c1 | – | Activity (HCT-116 [5]): Active
5 | 840 nM | 23 nM | 39 | 37 | 900 nM | CC(C)(C)OC(=O)N[C@@H](CCCCCS)C(=O)NC1CCCCCC1 | – | –
6 | – | – | – | – | – | CC(C)C(=O)SCCCCCCC(=O)Nc1nc(-c2ccccc2)cs1 | Active | Activity (HCT-116 [5]): Active
7 | – | – | – | – | – | CC(C)C(=O)SCCCCC[C@H](NC(=O)OC(C)(C)C)C(=O)NC(C)(C)C | Dose-dependent effect | –
8 | – | – | – | – | – | CC(C)C(=O)SCCCCC[C@H](NC(=O)OC(C)(C)C)C(=O)NC1CCCCC1 | Dose-dependent effect | –
9 | – | – | – | – | – | CC(C)C(=O)SCCCCC[C@H](NC(=O)OC(C)(C)C)C(=O)NC1CCCC1 | Dose-dependent effect | –
